According to ChEMBL document CHEMBL1124568, “2,4-Diamino-5-benzylpyrimidines as antibacterial agents. 13. Some alkenyl derivatives with high in vitro activity against anaerobic organisms” (J Med Chem, 1989):
≈ marks a conversion by molar mass, not a printed value.

Columns and labels:
[1] = test system: Clostridium perfringens; test: Ratio of antibacterial (Clostridium perfringens) activities compared to that of trimethoprim and metronidazole; format: functional
[2] = test system: Pasteurella multocida; test: Antibacterial (Pasteurella multocides ATCC 6587) activity compared to trimethoprim.; format: functional
Procedure, shortened: (§1)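 Each MIC is divided by the MIC of trimethoprim run alongside. Serial dilutions were normally 0.1, 0.3, 1, 3, 10, etc., and occasionally 1, 5 and 10. For E. coli the value is the average over six strains.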

[3] = test system: Clostridioides difficile; test: Ratio of antibacterial (Clostridium difficile) activities compared to that of trimethoprim and metronidazole; format: functional
[4] = test system: Escherichia coli; test: Antibacterial (Escherichia coli) activity compared to trimethoprim.; format: functional; procedure, shortened: as §1
[5] = target: T1, Dihydrofolate reductase (Rattus norvegicus, UniProt Q920D2); test: In vitro inhibition of rat liver dihydrofolate reductase.; conditions: read-out: I50
T1 sequence (Q920D2 whole entry): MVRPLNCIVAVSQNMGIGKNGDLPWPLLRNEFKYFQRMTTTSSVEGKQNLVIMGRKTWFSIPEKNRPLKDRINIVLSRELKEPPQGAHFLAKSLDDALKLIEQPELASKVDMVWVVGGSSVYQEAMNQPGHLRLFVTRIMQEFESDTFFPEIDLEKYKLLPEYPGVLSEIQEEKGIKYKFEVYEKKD

[6] = test system: Staphylococcus aureus; test: Antibacterial (Staphylococcus aureus CN491) activity compared to trimethoprim.; format: functional; procedure, shortened: as §1
[7] = test system: Klebsiella pneumoniae; test: Antibacterial (Klebsiella pneumoniae CN3632) activity compared to trimethoprim.; format: functional; procedure, shortened: as §1
[8] = test system: Bacteroides thetaiotaomicron; test: Ratio of antibacterial (Bacteroides thetaiotaomicron) activities compared to that of trimethoprim and metronidazole; format: functional
[9] = test system: Serratia marcescens; test: Antibacterial (Serratia marcescens CN2398) activity compared to trimethoprim.; format: functional; procedure, shortened: as §1
[10] = test system: Shigella flexneri; test: Antibacterial (Shigella flexneri CN6007) activity compared to trimethoprim.; format: functional; procedure, shortened: as §1
[11] = test system: Proteus vulgaris; test: Antibacterial (Proteus vulgaris CN329) activity compared to trimethoprim.; format: functional; procedure, shortened: as §1
[12] = Antibacterial (Salmonella typhi CN512) activity compared to trimethoprim.; format: functional, salmonella typhosa
[13] = test system: Klebsiella aerogenes; test: Antibacterial (Enterobacter aerogenes 2201/86) activity compared to trimethoprim.; format: functional; procedure, shortened: as §1
[14] = test system: Mycolicibacterium smegmatis; test: Antibacterial (Mycobacterium smegmatis S3254) activity compared to trimethoprim.; format: functional; procedure, shortened: as §1
[15] = test system: Fusobacterium nucleatum; test: Ratio of antibacterial (Fusobacterium nucleatum) activities compared to that of trimethoprim and metronidazole; format: functional
[16] = test system: Phocaeicola vulgatus; test: Ratio of antibacterial (Bacteroides vulgatus) activities compared to that of trimethoprim and metronidazole; format: functional
[17] = test system: Streptococcus pyogenes; test: Antibacterial ([…] CN10) activity compared to trimethoprim.; format: functional; procedure, shortened: as §1
[18] = Half-life in dogs Plasma; format: ADME, organism-based, Canis lupus familiaris; conditions: dog
Procedure, shortened: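 Two fasted (18 h) male beagles received 5 mg/kg […] (free base), co-dosed with 5 mg/kg trimethoprim in propylene glycol. Jugular plasma was sampled from 0.17 to 24 h. Drug was extracted, separated by TLC and read by fluorescence densitometry. t1/2 came from least-squares linear regression of the postabsorption segment of the plasma curve.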

[19] = test system: Shigella dysenteriae; test: Ratio of antibacterial (Shigella dysentariae CN513) activities of compound and trimethoprim; format: functional
[20] = test system: Salmonella; test: Ratio of antibacterial (Salmonella typhi CN512) activities of compound and trimethoprim; format: functional, salmonella typhosa
[21] = test system: Klebsiella aerogenes; test: Ratio of antibacterial (Enterobacter aerogenes, 2201/86) activities of compound and trimethoprim; format: functional; procedure, shortened: as §1
[22] = test system: Staphylococcus aureus; test: Ratio of antibacterial (Staphylococcus aureus CN491) activities of compound and trimethoprim; format: functional; procedure, shortened: as §1
[23] = test system: Escherichia coli; test: Ratio of antibacterial (Escherichia coli CN314) activities of compound and trimethoprim; format: functional
[24] = test system: Streptococcus pyogenes; test: Ratio of antibacterial (Streptococcus pyogenes CN10) activities of compound and trimethoprim
[25] = target: T2, Dihydrofolate reductase (Escherichia coli, UniProt P0ABQ4); test: In vitro inhibition of dihydrofolate reductase of Escherichia coli; conditions: read-out: I50
T2 sequence (P0ABQ4 whole entry): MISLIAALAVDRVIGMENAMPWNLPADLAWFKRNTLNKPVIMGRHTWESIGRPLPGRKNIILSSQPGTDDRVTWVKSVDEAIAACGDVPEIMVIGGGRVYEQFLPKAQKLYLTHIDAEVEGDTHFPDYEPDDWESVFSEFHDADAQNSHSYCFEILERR
Procedure, shortened: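 The E. coli DHFR assay contained 1 nM enzyme, with the lower limit for I50 arbitrarily set at 2 nM. I50 was estimated from plots of % inhibition of steady-state velocity vs log inhibitor concentration.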

[26] = test system: Klebsiella pneumoniae; test: Ratio of antibacterial (Klebsiella pneumoniae CN3632) activities of compound and trimethoprim; format: functional; procedure, shortened: as §1
[27] = test system: Proteus vulgaris; test: Ratio of antibacterial (Proteus vulgaris CN329) activities of compound and trimethoprim; format: functional; procedure, shortened: as §1

SMILES	MIC [1]	MIC [2]	MIC [3]	MIC [4]	IC50 [5]	MIC [6]	MIC [7]	MIC [8]	MIC [9]	MIC [10]	MIC [11]	MIC [12]	MIC [13]	MIC [14]	MIC [15]	MIC [16]	MIC [17]	also measured
C=CCc1cc(Cc2cnc(N)nc2N)cc(CCC)c1O	> 25 mg/L	30 mg/L (≈ 101 µM)	> 25 mg/L	5 mg/L (≈ 16.8 µM)	2 µM	3 mg/L (≈ 10.1 µM)	30 mg/L (≈ 101 µM)	0.8 mg/L	3 mg/L (≈ 10.1 µM)	30 mg/L (≈ 101 µM)	30 mg/L (≈ 101 µM)	100 mg/L (≈ 335 µM)	30 mg/L (≈ 101 µM)	10 mg/L (≈ 33.5 µM)	0.4 mg/L	0.8 mg/L	1 mg/L (≈ 3.35 µM)	–
C=CCOc1cc(Cc2cnc(N)nc2N)cc(OC)c1OC	> 25 mg/L	10 mg/L (≈ 31.6 µM)	> 25 mg/L	–	150 µM	0.3 mg/L (≈ 0.948 µM)	10 mg/L (≈ 31.6 µM)	12.5 mg/L	3 mg/L (≈ 9.48 µM)	10 mg/L (≈ 31.6 µM)	10 mg/L (≈ 31.6 µM)	10 mg/L (≈ 31.6 µM)	10 mg/L (≈ 31.6 µM)	3 mg/L (≈ 9.48 µM)	0.8 mg/L	6.2 mg/L	0.3 mg/L (≈ 0.948 µM)	–
C/C=C/c1cc(Cc2cnc(N)nc2N)cc(/C=C/C)c1OC	25 mg/L	100 mg/L (≈ 322 µM)	25 mg/L	72 mg/L (≈ 232 µM)	27 µM	1 mg/L (≈ 3.22 µM)	100 mg/L (≈ 322 µM)	0.4 mg/L	> 5 mg/L	100 mg/L (≈ 322 µM)	> 50 mg/L	100 mg/L (≈ 322 µM)	100 mg/L (≈ 322 µM)	2 mg/L (≈ 6.44 µM)	1.6 mg/L	0.8 mg/L	0.1 mg/L (≈ 0.322 µM)	–
C/C=C/c1cc(Cc2cnc(N)nc2N)cc(OC)c1OC	> 25 mg/L	10 mg/L (≈ 33.3 µM)	> 25 mg/L	6 mg/L (≈ 20 µM)	57 µM	0.1 mg/L (≈ 0.333 µM)	10 mg/L (≈ 33.3 µM)	1.6 mg/L	1 mg/L (≈ 3.33 µM)	10 mg/L (≈ 33.3 µM)	3 mg/L (≈ 9.99 µM)	3 mg/L (≈ 9.99 µM)	10 mg/L (≈ 33.3 µM)	3 mg/L (≈ 9.99 µM)	0.8 mg/L	0.8 mg/L	0.1 mg/L (≈ 0.333 µM)	half-life [18]: 2.25 h
CCOc1cc(Cc2cnc(N)nc2N)cc2c1OCO2	–	–	–	–	37 µM	–	–	–	–	–	–	–	–	–	–	–	–	MIC [19]: 10 mg/L; MIC [20]: 30 mg/L; MIC [21]: 10 mg/L; MIC [22]: 10 mg/L; MIC [23]: 30 mg/L; MIC [24]: 1 mg/L; IC50 [25]: 0.041 µM; MIC [26]: 30 mg/L; MIC [27]: 10 mg/L
